From ChEMBL document CHEMBL1135421, “2-(Anilinomethyl)imidazolines as alpha1 adrenergic receptor agonists: the discovery of alpha1a subtype selective 2'-alkylsulfonyl-substituted analogues” (J Med Chem, 2002)
Values belong to the molecule of their own block, whether it stands above or below them.

Assays:
[1] = molecular target: T1, Alpha-1D adrenergic receptor (Homo sapiens, UniProt P25100); assay: Agonist potency at aAlpha-1D adrenergic receptor assayed in rat-1 fibroblasts expressing human Alpha-1D adrenergic receptor; format: functional
T1 sequence (P25100 whole entry): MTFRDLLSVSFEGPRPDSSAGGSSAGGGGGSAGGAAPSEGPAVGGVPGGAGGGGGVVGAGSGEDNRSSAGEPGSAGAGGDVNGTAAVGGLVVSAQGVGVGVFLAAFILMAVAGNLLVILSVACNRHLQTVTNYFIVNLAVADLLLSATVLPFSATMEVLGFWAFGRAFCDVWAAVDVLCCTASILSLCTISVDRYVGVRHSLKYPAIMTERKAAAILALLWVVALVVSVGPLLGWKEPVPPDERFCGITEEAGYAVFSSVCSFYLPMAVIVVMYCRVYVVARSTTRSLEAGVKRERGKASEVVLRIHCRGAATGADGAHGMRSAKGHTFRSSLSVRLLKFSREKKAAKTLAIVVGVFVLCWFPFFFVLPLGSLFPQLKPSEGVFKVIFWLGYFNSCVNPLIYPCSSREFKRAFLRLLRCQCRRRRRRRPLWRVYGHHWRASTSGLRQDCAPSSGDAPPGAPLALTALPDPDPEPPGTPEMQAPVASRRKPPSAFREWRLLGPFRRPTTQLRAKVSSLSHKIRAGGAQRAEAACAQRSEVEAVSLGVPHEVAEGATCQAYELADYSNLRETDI
Method in brief: (§1)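 Human α1a, α1b or α1d receptors expressed in Rat-1 fibroblasts (DMEM, 10% heat-inactivated FBS, 0.6 mg/mL G418). Cells were plated at 6000/well and grown 48 h at 37 °C. They were loaded 2 h at 37 °C with Calcium Green (4 μM), pluronic acid 0.2% and probenecid 2.5 mM in HEPES buffer pH 7.4, then read by FLIPR at room temperature: 10 s baseline, 50 s after compound. 11-point curves were expressed as % of the 40 μM phenylephrine response; top concentration typically 5 μM.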

[2] = molecular target: T2, Alpha-1A adrenergic receptor (Homo sapiens, UniProt P35348); assay: (§2) Agonist potency at Alpha-1 adrenergic receptor assayed in rat-1 fibroblasts expressing human Alpha-1 adrenergic receptor; format: functional; method in brief: as §1
T2 sequence (P35348 whole entry): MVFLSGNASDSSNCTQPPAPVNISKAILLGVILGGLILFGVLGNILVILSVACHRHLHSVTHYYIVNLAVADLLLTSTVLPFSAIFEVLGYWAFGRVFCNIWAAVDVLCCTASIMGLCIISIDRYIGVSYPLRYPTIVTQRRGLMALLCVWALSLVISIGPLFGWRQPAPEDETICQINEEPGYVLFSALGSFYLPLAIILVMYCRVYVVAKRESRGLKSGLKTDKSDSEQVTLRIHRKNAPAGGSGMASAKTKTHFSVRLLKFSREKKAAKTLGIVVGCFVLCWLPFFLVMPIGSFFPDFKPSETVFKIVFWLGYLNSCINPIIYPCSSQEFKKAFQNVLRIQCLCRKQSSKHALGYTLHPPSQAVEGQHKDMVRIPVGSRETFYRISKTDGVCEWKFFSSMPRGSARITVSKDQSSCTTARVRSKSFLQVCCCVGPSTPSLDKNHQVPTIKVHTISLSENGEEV

[3] = molecular target: T3, Alpha-2A adrenergic receptor (Homo sapiens, UniProt P08913); assay: Affinity to human aAlpha-2A adrenergic receptor determined by radioligand binding techniques from chinese hamster ovary (CHO) cells; format: cell-based
T3 sequence (P08913 whole entry): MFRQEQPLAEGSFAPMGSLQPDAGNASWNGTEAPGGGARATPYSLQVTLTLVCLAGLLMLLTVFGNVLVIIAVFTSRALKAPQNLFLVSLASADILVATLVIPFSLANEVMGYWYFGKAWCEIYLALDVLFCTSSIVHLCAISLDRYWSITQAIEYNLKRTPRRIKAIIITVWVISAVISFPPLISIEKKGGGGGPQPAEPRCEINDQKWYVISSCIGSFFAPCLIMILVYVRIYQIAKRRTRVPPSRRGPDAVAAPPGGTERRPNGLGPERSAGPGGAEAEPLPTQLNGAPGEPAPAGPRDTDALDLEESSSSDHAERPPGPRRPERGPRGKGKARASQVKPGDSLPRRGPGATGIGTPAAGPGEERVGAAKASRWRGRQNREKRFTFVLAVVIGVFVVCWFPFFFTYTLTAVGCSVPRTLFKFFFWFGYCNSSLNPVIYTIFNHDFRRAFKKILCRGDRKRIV

[4] = molecular target: T4, Alpha-1A adrenergic receptor (Homo sapiens) (UniProt P35348); assay: as §2; format: functional
T4 sequence (whole entry): T2 sequence (P35348 whole entry)
Method in brief: (§3)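 Rat-1 fibroblasts expressing human α1a/α1b/α1d, grown in DMEM with 10% heat-inactivated FBS and 0.6 mg/mL G418, plated 6000 cells/well and cultured 48 h at 37 °C. Loaded 2 h at 37 °C with Calcium Green (4 μM), 0.2% pluronic acid and 2.5 mM probenecid in HEPES buffer pH 7.4. FLIPR read at room temperature: 10 s baseline, then 50 s after compound. 11-point curves as % of 40 μM phenylephrine response, top concentration typically 5 μM.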

[5] = molecular target: T5, Alpha-2A adrenergic receptor (Homo sapiens) (UniProt P08913); assay: Agonist potency at Alpha-2A adrenergic receptor assayed in CHO cells expressing human alpha-2a; format: functional, cell-based
T5 sequence (whole entry): T3 sequence (P08913 whole entry)

[6] = molecular target: T3, Alpha-2A adrenergic receptor; assay: Agonist potency at Alpha-2A adrenergic receptor assayed in CHO cells expressing human alpha 2a; format: functional, cell-based
[7] = molecular target: T6, Alpha-1B adrenergic receptor (Homo sapiens, UniProt P35368); assay: Agonist potency at alpha-1b adrenoceptors assayed in rat-1 fibroblasts expressing human alpha-1b; format: functional; method in brief: as §3
T6 sequence (P35368 whole entry): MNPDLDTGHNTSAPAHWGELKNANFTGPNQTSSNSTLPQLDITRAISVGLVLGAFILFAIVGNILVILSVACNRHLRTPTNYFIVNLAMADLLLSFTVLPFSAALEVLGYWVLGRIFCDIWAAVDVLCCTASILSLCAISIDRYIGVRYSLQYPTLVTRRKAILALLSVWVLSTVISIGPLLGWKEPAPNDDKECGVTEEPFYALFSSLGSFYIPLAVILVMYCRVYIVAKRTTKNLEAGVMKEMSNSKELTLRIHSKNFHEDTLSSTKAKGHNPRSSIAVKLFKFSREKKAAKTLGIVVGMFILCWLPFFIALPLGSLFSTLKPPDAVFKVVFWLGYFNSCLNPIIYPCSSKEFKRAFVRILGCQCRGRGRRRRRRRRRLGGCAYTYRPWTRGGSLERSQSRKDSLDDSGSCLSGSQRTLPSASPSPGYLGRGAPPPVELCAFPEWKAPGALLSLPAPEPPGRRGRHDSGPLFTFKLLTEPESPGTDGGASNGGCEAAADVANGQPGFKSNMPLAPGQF

SMILES: CS(=O)(=O)c1cc(F)ccc1NCC1=NCCN1
EC50 [1]: > 100000 nM | EC50 [2]: 437 nM

Ki [3]: > 7940 nM | pEC5 [4]: 7.16 | pEC5 [5]: < 5
SMILES: CCCS(=O)(=O)c1ccccc1NCC1=NCCN1

EC50 [6]: 39.8 nM | EC50 [7]: 2.19 nM
SMILES: CSc1ccccc1NCC1=NCCN1
